# Assay results reported in ChEMBL document CHEMBL1152541, “Staurosporine tethered peptide ligands that target cAMP-dependent protein kinase (PKA): optimization and selectivity profiling” (Bioorg Med Chem, 2009).
# *1 amine or outer side, *2 acyl side, *3 side chain or, on linkers, in order; H or OH if unused. Where a SMILES comes first, the peptide text is derived from it. Bridges are numbered along the chain shown (N, C = ends). [ ]: non-standard residue; d: D form. The star is where a group is joined. Staurosporine = CO[C@@H]1[C@H](N(C)*)C[C@H]2O[C@]1(C)n1c3ccccc3c3c4c(c5c6ccccc6n2c5c31)C(=O)NC4; Suc = O=C(CCC(=O)[*:2])[*:1]; Dap = NC[C@H](N)C(=O)O; βAla = NCCC(=O)O
# Experiments:
# [1] = molecular target: Serine/threonine-protein kinase pim-2 (Homo sapiens) (UniProt Q9P1W9); assay: Binding affinity to human PIM2 at 500 nM by cell-based competition binding assay relative to control in presence of DTT
# [2] = molecular target: ALK tyrosine kinase receptor (Homo sapiens) (UniProt Q9UM73); assay: Binding affinity to human ALK at 500 nM by cell-based competition binding assay relative to control in presence of DTT
# ALK tyrosine kinase receptor (Homo sapiens), sequence (Q9UM73 19-1620 limits assumed): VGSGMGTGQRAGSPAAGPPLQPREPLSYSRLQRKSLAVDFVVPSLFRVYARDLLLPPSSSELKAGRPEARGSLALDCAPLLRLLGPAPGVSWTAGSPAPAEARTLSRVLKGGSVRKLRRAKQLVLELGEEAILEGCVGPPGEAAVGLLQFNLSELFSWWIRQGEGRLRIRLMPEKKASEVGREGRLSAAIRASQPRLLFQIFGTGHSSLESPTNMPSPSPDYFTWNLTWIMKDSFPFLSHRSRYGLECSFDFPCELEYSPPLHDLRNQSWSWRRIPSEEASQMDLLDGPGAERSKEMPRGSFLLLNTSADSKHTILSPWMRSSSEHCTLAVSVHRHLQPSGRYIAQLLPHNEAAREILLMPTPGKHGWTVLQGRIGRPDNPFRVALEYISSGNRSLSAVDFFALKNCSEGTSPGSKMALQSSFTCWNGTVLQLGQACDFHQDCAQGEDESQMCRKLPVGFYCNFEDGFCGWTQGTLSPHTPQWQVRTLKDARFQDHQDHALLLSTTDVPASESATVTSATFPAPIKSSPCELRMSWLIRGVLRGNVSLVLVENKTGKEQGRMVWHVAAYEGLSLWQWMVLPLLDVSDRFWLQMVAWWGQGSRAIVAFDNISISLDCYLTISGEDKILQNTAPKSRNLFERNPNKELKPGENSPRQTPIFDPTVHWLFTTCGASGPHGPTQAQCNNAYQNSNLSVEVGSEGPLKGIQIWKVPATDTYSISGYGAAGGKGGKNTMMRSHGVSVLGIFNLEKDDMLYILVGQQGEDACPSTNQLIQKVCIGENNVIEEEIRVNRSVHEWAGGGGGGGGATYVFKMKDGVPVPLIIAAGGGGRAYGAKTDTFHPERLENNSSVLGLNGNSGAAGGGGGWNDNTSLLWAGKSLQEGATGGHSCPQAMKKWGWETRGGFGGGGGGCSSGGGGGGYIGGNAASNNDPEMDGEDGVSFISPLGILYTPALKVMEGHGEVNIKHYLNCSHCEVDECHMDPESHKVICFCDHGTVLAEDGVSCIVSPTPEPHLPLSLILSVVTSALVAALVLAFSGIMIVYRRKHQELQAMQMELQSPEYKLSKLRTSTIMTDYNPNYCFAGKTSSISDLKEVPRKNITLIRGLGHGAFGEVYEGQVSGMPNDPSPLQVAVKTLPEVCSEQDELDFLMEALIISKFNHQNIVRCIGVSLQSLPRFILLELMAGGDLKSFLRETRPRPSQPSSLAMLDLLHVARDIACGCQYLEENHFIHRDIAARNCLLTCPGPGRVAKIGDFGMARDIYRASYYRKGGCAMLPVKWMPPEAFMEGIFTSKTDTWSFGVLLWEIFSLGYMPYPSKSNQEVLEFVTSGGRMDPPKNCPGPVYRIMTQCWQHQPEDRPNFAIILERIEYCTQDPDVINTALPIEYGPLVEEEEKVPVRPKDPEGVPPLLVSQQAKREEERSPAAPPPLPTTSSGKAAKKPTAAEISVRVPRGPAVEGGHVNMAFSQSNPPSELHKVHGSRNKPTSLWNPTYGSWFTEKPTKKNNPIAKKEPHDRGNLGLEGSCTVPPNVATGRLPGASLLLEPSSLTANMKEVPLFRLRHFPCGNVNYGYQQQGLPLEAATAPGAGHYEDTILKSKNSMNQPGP
# In short: (§1)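 Kinase binding profiling ran on a commercial (Ambit) competitive binding screen against a panel of 90 kinases. The screen used reducing conditions with 7.5 mM DTT. To withstand the DTT, the bivalent ligand was tested as its amide isostere, with the disulfide replaced. A staurosporine derivative carrying a 3 β-alanine linker was run as the reference compound.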
# [3] = molecular target: Serine/threonine-protein kinase B-raf (Homo sapiens) (UniProt P15056); assay: Binding affinity to human BRAF at 500 nM by cell-based competition binding assay relative to control in presence of DTT; in short: as §1
# Serine/threonine-protein kinase B-raf (Homo sapiens), sequence (P15056 whole entry): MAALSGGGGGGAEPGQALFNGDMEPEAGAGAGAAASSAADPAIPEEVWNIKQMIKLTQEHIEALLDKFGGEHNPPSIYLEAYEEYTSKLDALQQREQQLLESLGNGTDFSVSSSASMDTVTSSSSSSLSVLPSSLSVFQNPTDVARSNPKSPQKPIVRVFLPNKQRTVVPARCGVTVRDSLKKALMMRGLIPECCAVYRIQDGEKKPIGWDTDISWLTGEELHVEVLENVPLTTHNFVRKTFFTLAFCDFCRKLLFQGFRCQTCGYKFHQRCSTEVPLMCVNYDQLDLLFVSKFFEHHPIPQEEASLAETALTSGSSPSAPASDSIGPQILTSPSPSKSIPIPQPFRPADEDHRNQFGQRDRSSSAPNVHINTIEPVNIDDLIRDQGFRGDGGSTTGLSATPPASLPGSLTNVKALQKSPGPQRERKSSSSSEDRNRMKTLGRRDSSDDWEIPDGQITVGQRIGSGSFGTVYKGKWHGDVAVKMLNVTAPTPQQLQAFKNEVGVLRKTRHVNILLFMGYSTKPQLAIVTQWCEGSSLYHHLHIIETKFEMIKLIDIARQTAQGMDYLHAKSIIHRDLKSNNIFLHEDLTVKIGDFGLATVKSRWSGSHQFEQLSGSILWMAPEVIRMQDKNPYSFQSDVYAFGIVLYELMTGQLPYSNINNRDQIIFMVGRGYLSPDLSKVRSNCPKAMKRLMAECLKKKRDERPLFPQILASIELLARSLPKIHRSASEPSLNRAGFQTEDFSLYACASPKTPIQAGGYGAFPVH
# [4] = molecular target: Platelet-derived growth factor receptor beta (Homo sapiens) (UniProt P09619); assay: Binding affinity to human PDGFRbeta at 500 nM by cell-based competition binding assay relative to control in presence of DTT
# [5] = system: Mast/stem cell growth factor receptor Kit (Homo sapiens), P10721 [V559D,T670I]; assay: Binding affinity to human KIT V559D,T670I mutant at 500 nM by cell-based competition binding assay relative to control in presence of DTT
# Mast/stem cell growth factor receptor Kit (Homo sapiens), P10721 [V559D,T670I], sequence (P10721 whole entry V559D/T670I): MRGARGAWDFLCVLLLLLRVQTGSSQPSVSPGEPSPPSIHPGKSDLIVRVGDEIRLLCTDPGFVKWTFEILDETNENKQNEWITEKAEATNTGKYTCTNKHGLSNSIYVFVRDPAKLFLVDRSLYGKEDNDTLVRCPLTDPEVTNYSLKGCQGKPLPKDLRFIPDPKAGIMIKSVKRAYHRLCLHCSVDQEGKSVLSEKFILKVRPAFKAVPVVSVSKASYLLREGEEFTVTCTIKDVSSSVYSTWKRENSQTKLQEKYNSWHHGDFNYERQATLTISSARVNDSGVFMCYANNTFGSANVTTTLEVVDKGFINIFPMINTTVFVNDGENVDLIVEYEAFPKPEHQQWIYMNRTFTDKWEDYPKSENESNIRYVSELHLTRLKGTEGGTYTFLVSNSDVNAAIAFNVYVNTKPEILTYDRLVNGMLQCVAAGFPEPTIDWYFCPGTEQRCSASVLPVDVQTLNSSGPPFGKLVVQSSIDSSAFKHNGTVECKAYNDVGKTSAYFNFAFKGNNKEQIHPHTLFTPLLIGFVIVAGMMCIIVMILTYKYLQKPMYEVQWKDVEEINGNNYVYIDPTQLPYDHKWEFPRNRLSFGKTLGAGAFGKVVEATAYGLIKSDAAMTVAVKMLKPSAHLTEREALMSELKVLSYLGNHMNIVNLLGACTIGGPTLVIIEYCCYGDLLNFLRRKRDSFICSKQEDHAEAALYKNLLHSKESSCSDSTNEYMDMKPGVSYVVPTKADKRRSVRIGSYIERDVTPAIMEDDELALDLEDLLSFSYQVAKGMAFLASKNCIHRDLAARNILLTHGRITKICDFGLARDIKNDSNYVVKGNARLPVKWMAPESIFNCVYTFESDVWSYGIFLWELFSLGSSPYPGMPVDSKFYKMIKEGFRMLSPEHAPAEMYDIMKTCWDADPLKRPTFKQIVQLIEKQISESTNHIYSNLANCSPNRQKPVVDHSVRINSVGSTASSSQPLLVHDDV
# In short: (§2)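 Competition binding screen (Ambit) across a panel of 90 kinases, scoring test ligand displacement of each kinase's binding relative to control. The screen ran under reducing conditions with 7.5 mM DTT.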
# [6] = molecular target: Serine/threonine-protein kinase PAK 1 (Homo sapiens) (UniProt Q13153); assay: Binding affinity to human PAK1 at 500 nM by cell-based competition binding assay relative to control in presence of DTT
# Serine/threonine-protein kinase PAK 1 (Homo sapiens), sequence (Q13153 whole entry): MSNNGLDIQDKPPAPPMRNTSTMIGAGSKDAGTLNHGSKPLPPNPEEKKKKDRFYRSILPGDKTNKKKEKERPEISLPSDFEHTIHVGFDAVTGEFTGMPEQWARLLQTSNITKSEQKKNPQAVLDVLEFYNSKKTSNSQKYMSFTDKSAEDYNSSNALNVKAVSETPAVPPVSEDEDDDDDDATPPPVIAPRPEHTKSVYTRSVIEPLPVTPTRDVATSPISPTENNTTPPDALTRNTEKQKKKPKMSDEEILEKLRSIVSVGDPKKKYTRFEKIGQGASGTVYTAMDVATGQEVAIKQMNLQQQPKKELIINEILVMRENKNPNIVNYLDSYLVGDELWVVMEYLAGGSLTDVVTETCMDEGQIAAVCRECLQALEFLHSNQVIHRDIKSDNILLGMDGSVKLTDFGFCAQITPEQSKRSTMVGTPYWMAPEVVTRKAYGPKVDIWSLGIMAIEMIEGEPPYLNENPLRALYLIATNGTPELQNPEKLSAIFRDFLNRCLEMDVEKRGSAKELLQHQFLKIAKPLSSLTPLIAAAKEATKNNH
# [7] = molecular target: Platelet-derived growth factor receptor alpha (Homo sapiens) (UniProt P16234); assay: Binding affinity to human PDGFRalpha at 500 nM by cell-based competition binding assay relative to control in presence of DTT
# [8] = molecular target: Focal adhesion kinase 1 (Homo sapiens) (UniProt Q05397); assay: Binding affinity to human PTK2 at 200 nM by cell-based competition binding assay relative to control in presence of DTT
# [9] = molecular target: Mitogen-activated protein kinase 9 (Homo sapiens) (UniProt P45984); assay: Binding affinity to human JNK2 at 200 nM by cell-based competition binding assay relative to control in presence of DTT; in short: as §2
# [10] = molecular target: Casein kinase I isoform delta (Homo sapiens) (UniProt P48730); assay: Binding affinity to human CSNK1D at 200 nM by cell-based competition binding assay relative to control in presence of DTT
# Casein kinase I isoform delta (Homo sapiens), sequence (P48730 whole entry, looked up, canonical isoform): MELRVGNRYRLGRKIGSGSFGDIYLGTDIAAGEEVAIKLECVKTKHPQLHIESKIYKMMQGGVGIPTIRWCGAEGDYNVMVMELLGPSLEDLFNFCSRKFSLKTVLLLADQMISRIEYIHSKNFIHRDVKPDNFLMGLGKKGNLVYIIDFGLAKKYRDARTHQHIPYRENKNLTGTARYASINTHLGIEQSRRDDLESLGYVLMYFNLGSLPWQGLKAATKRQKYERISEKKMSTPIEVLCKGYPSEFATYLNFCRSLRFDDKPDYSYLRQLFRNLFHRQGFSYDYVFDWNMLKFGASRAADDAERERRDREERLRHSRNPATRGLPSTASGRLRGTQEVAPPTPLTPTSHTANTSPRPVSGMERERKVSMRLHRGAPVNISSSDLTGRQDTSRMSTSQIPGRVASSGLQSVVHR
# In short: (§3)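 Commercial (Ambit) competitive kinase-binding panel of 90 kinases measured the binding profile. Run under reducing conditions of 7.5 mM DTT. Binding is expressed relative to control.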
# [11] = molecular target: Casein kinase I isoform gamma-2 (Homo sapiens) (UniProt P78368); assay: Binding affinity to human CSNK1G2 at 200 nM by cell-based competition binding assay relative to control in presence of DTT; in short: as §3
# [12] = molecular target: T1, Protein kinase C epsilon type (Homo sapiens) (UniProt Q02156); assay: Binding affinity to human PRKCepsilon at 200 nM by cell-based competition binding assay relative to control in presence of DTT
# T1 sequence (whole entry): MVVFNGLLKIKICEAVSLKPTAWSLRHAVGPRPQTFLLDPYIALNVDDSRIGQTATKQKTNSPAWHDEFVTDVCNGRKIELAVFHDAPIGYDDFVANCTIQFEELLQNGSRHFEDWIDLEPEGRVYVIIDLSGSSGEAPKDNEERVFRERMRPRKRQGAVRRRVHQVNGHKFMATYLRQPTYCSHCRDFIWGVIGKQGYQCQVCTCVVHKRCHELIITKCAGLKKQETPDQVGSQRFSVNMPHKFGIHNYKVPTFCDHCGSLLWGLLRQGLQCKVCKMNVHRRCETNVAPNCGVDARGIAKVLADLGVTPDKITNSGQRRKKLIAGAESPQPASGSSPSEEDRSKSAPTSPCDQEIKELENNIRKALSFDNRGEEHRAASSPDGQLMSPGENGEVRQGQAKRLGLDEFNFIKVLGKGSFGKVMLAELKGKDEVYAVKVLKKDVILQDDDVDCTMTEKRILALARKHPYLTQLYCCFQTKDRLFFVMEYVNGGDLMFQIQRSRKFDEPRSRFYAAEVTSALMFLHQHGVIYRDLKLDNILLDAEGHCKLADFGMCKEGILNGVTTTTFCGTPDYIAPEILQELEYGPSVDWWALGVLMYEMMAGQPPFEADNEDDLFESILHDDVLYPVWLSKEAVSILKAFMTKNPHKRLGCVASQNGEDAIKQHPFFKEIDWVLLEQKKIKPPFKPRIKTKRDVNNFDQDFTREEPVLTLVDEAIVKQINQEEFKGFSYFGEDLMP
# [13] = molecular target: Proto-oncogene tyrosine-protein kinase Src (Homo sapiens) (UniProt P12931); assay: Binding affinity to human SRC at 200 nM by cell-based competition binding assay relative to control in presence of DTT
# Proto-oncogene tyrosine-protein kinase Src (Homo sapiens), sequence (P12931 2-536 limits assumed): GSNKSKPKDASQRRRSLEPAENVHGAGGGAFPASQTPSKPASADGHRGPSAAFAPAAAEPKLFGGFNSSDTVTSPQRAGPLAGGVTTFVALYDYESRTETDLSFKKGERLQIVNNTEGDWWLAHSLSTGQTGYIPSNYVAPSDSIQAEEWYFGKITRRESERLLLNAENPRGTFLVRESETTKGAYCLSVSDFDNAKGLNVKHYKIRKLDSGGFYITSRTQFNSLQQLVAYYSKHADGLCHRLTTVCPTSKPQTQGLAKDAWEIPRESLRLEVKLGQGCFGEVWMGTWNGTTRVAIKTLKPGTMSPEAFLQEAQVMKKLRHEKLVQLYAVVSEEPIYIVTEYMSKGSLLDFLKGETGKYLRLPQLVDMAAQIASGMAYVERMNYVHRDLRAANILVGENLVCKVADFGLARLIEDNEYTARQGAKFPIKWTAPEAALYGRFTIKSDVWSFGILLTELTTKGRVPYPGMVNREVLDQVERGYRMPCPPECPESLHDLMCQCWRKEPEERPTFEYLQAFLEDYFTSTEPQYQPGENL
# [14] = molecular target: ALK tyrosine kinase receptor (Homo sapiens) (UniProt Q9UM73); assay: Binding affinity to human ALK at 50 nM by cell-based competition binding assay relative to control in presence of DTT; in short: as §1
# [15] = molecular target: Mitogen-activated protein kinase 14 (Homo sapiens) (UniProt Q16539); assay: Binding affinity to human p38alpha at 50 nM by cell-based competition binding assay relative to control in presence of DTT
# [16] = molecular target: T2, 3-phosphoinositide-dependent protein kinase 1 (Homo sapiens) (UniProt O15530); assay: Binding affinity to human PDPK1 at 50 nM by cell-based competition binding assay relative to control in presence of DTT
# T2 sequence (whole entry): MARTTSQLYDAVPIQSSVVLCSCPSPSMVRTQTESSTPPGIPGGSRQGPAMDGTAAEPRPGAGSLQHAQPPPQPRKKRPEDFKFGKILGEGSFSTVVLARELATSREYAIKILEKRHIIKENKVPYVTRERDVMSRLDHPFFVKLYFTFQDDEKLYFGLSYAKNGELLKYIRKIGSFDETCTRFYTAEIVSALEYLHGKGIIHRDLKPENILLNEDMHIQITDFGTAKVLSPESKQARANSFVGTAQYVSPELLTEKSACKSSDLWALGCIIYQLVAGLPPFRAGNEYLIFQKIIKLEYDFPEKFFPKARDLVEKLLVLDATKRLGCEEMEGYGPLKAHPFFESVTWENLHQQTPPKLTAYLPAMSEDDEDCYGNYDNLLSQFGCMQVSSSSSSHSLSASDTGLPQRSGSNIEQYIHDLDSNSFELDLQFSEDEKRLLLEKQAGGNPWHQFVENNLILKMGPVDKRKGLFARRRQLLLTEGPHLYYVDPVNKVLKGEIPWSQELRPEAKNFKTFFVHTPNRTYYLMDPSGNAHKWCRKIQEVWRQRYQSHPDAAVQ
# [17] = molecular target: Vascular endothelial growth factor receptor 2 (Homo sapiens) (UniProt P35968); assay: Binding affinity to human VEGFR2 at 50 nM by cell-based competition binding assay relative to control in presence of DTT
smiles,measurement,setting,value
CO[C@@H]1[C@H](N(C)C(=O)CCC(=O)NCCC(=O)NCCC(=O)NCCC(N)=O)C[C@H]2O[C@]1(C)n1c3ccccc3c3c4c(c5c6ccccc6n2c5c31)C(=O)NC4,Activity,[1],100%
same,Activity,[2],5.2%
same,Activity,[3],100%
same,Activity,[4],0.05%
same,Activity,[5],4.8%
same,Activity,[6],4%
same,Activity,[7],7%
CO[C@@H]1[C@H](N(C)C(=O)CCC(=O)NCCC(=O)NCCC(=O)NCCC(=O)NCCC(=O)NCCC(=O)NCCC(=O)NCCC(=O)N[C@H]2CSSC[C@@H](C(=O)NCC(N)=O)NC(=O)CNC(=O)[C@H](Cc3ccccc3)NC(=O)[C@H](C(C)C)NC(=O)[C@H](CCCNC(=N)N)NC(=O)[C@H](Cc3ccccc3)NC(=O)[C@H](C(C)C)NC2=O)C[C@H]2O[C@]1(C)n1c3ccccc3c3c4c(c5c6ccccc6n2c5c31)C(=O)NC4 ({Staurosporine-Suc-βAla-βAla-βAla-βAla-βAla-βAla-βAla}-CVFRVFGCG-NH2; disulfide 1-8),Activity,[8],91%
same,Activity,[9],89%
same,Activity,[10],100%
same,Activity,[11],100%
same,Activity,[12],0%
same,Activity,[13],100%
CO[C@@H]1[C@H](N(C)C(=O)CCC(=O)NCCC(=O)NCCC(=O)NCCC(=O)NCCC(=O)NCCC(=O)NCCC(=O)NCCC(=O)N[C@H]2CNC(=O)C[C@@H](C(N)=O)NC(=O)CNC(=O)[C@H](Cc3ccccc3)NC(=O)[C@H](C(C)C)NC(=O)[C@H](CCCNC(=N)N)NC(=O)[C@H](Cc3ccccc3)NC(=O)[C@H](C(C)C)NC2=O)C[C@H]2O[C@]1(C)n1c3ccccc3c3c4c(c5c6ccccc6n2c5c31)C(=O)NC4 ({Staurosporine-Suc-βAla-βAla-βAla-βAla-βAla-βAla-βAla}-[Dap]VFRVFGD-NH2; lactam 1-8),Activity,[14],92%
same,Activity,[15],95%
same,Activity,[16],48%
same,Activity,[17],91%
